CDK5 inh: CDK5/p35 (human) kinase inhibition | Recombinant CDK5/p35, ADP-Glo luminescence, 60 min | AID 488839 | 0.01% of 330,000 active | Q00535+Q15078 | inhibition, % at 10 µM;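 active = highest replicate inhibition of at least 50% and at least 75% of replicates reaching 50%; inconclusive = only one of the two criteria met; inactive = both criteria failed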;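 note: plate controls were DMSO neutral control for no effect and GW8510 at 10 µM for full effect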
Cneo AK release: causes C. neoformans cell lysis | adenylate kinase release luminescence, 4 h; normalised: neutral wells 0, clomiphene wells 100 | lysis activity, % at 15 µM | 0.2% of 360,000 active | AID 651654;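 active = mean lysis activity across replicates of at least 80%, whatever share of replicates individually reach that level; inactive = mean lysis activity below 80%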
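Signal: Adenylate kinase release luminescence | Assay system: Log-phase Cryptococcus neoformans yeast cells | Input: Cells at 5 × 10^6 per mL | Buffer or medium: Fresh YPD growth medium | Compound: Single dose | Schedule: Static 4 h at 37 °C with compound, 1 h detection | Controls: Clomiphene | Read-out: Luminescence rise reflecting yeast cell lysis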
Env fusion inh: blocks HIV Env-driven cell-cell fusion. 1.1% of 360,000 active. inhibition, % at 12.3 µM. HeLa-JRFL Env/CEM21 cell fusion, luciferase. AID 651610;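 active = mean replicate inhibition score of at least 50 and every replicate individually at or above 50; inconclusive = only one of the two criteria met; inactive = mean below 50 and not all replicates reaching 50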;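 note: 0% = plate neutral controls and 100% = maraviroc near 300 nM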
PAX8 inh HTS: PAX8 transcriptional activity inhibition. AID 652154. 1.2% of 360,000 active. RMG-I TPO-luciferase reporter, SteadyGlo, 24 h. inhibition, % at 12.6 µM;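 active = mean replicate inhibition at least 60% with every replicate also reaching 60%; inconclusive = only one of the two criteria is met; inactive = mean below 60% and not all replicates reaching 60%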;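 note: luciferase light reporting Pax8 driven TPO promoter activity; plate controls were median of neutral control wells for no effect and mitoxantrone controls for full effect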
INS-1E GSIS act: GLuc luminescence reporter in INS-1E cells, primary screen for activators of glucose-dependent secretion of insulin | AID 743287 | activation, % at 16.6 µM | INS-1E GLuc reporter insulin secretion, 2-3 h | 0.61% of 370,000 active;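 active = lowest replicate activation of at least 40%, so every replicate reaches that level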;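 note: 0% = median of neutral control wells and 100% = median of IBMX positive control wells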
dFosB activator: activators of mouse delta FosB homodimer; 0.99% of 340,000 active; P13346; purified delta FosB, TAMRA-CDK5 oligo fluorescence polarization; percent of positive-control signal above neutral wells; activation, % at 25 µM;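 active = mean activation above about 17%, with every replicate also reaching it, limit read from the data, passing the limit was not always enough; inconclusive = only one of the two conditions met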
Target sequence (P13346 whole entry, looked up): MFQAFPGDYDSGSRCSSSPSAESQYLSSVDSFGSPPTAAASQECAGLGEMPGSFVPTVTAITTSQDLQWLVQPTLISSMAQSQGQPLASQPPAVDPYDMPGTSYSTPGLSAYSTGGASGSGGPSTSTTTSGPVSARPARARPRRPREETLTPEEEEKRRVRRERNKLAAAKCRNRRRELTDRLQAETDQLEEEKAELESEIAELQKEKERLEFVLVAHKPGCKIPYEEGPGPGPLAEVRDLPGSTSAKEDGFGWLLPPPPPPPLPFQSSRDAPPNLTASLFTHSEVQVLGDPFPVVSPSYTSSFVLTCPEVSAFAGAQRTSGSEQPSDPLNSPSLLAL
An asterisk follows results filed as active; ? = inconclusive; / = no result given; [ ] = another dose, or the depositor's remark. In the library only some 2.9% were active in any assay of this set; here they are far more common.

SMILES | CDK5 inh | Cneo AK release | Env fusion inh | PAX8 inh HTS | INS-1E GSIS act | dFosB activator
Cc1nnc(SCc2nc3ccccc3c(=O)n2-c2ccccc2Cl)n1N | -1.1 | -1.3 | 119.1* | / | / | -5.7
CCOC(=O)[C@]12Cc3ccccc3[C@H]1N(C(C)C)C(=O)c1ccccc12 | / | / | -13.5 | -15.2 | -4.5 | /
CC(=O)C1=C(C)OC2=C(C(=O)CCC2)[C@@]12C(=O)N(C)c1ccccc12 | / | / | 3.1 | -8.5 | 13.6 | /
COc1ccc(-c2cc(-c3ccccc3)[n+](C)c(-c3ccccc3)c2)cc1 | 0.0 | / | 38.7 | 87.1* | -31.4 | 0.9
CC(=O)OC1CC(OC2C(O)CC(OC3C(O)CC(OC4CCC5(C)C(CCC6C5CC(O)C5(C)C(C7=CC(=O)OC7)CCC65O)C4)OC3C)OC2C)OC(C)C1OC1OC(CO)C(O)C(O)C1O (stereo not drawn) | 0.8 | -1.0 | -18.0 | 111.1* | / | -5.7
C[C@H]1CCC/C=C/C2C[C@H](O)CC2[C@H](O)/C=C/C(=O)O1 (stereo partly drawn) | -0.5 | -0.4 | / | / | / | 3.5
COC(=O)CC(NC(=S)N1CC2C[C@@H](C1)Cn1c2cccc1=O)C(=O)OC (stereo partly drawn) | -1.4 | / | -9.3 | -0.1 | / | 0.8
CNc1ccc2oc(C[C@H]3O[C@@]4(CC[C@H]3C)O[C@H]([C@H](C)C(=O)c3ccc[nH]3)[C@H](C)C[C@H]4C)nc2c1C(=O)O | -0.7 | -1.5 | 90.3* | 80.8* | / | -2.3
CC12CCC(O)CC1CCC1C2CCC2(C)C(C3=CC(=O)OC3)CCC12O (stereo not drawn) | 0.9 | / | 86.6* | 105.8* | 1.7 | -11.3
C=C1[C@@H](C)[C@H]2[C@H](Cc3ccccc3)NC(=O)[C@]23OC(=O)/C=C/[C@H](O)CCC[C@@H](C)C/C=C/[C@H]3[C@@H]1O | -0.5 | 0.4 | 68.9* | 74.1* | / | -2.2
Cc1ccc(OC(=O)N(C)C[C@@H]2OCc3ccccc3-c3c(n(C)c4ccccc34)C(=O)N([C@@H](C)CO)C[C@H]2C)cc1 | / | / | / | 97.7* | 11.7 | /
C=CCN1[C@@H]2CN(C(C)=O)C[C@H]1C2c1ccccc1 (stereo partly drawn) | / | / | / | / | -3.8 | /
Cc1cccc(S(=O)(=O)N2[C@@H]3Cn4c(ccc(-c5ccncc5)c4=O)[C@H]2[C@@H](C(=O)O)[C@@H]3CO)c1 | / | 1.6 | / | 0.8 | 4.9 | /
CC12CCC(O)CC1CCC1C2CCC2(C)C(C3=CC(=O)OC3)C(O)CC12O (stereo not drawn) | 1.3 | / | 73.6* | 45.5 | / | 8.4
C[C@]12CC[C@H](O)C[C@H]1CC[C@@H]1[C@@H]2C[C@@H](O)[C@]2(C)[C@@H](C3=CC(=O)OC3)CC[C@]12O | 0.9 | -0.9 | -41.3 | 103.7* | / | 3.8
C=C(C)Cn1c(=O)n(CC2CS2)c2ccccc21 (stereo not drawn) | -6.1 | / | / | -7.6 | 69.4* | 4.3
CC(C)NC(=O)N1C[C@@H]2C(c3ccccc3)[C@H](C1)N2CC1CC1 (stereo partly drawn) | / | / | / | / | 11.0 | /
O=S(=O)(c1ccc(Cl)cc1)N1Cc2ccc(Br)cc2-n2nncc2C1 | / | / | 41.4 | -7.1 | -16.4 | /
O=C1CC=C2C3CC4N(CCC45c4cc(O)c(O)cc4N1C25)CC3=CCBr (stereo not drawn) | 23.6 | / | -6.9 | 20.6 | 2.2 | 51.0*
C=C1C(C)C2C(Cc3ccccc3)NC(=O)C23C(OC(C)=O)C=CC(C)(O)CC(C)CC=CC3C1O (stereo not drawn) | -1.0 | / | -107.0 | ? | 3.5 | -5.7
CC1CCC/C=C/C2CC(O)CC2C(O)/C=C/C(=O)O1 (stereo not drawn) | -1.2 | 0.8 | 107.4* | 127.1* | / | 8.9
COC1/C=C/C=C(\C)Cc2cc(O)c(Cl)c(c2)N(C)C(=O)CC(OC(=O)C(C)C)C2(C)OC2C(C)C2CC1(O)NC(=O)O2 (stereo not drawn) | 0.5 | / | 56.3* | 75.5* | -22.7 | -14.8
CC12CC[C@H]3[C@@H](CCC4(O)C[C@H](O)CCC34/C=N/NC(=O)Cc3ccccc3)C1(O)CCC2C1=CC(=O)OC1 (stereo partly drawn) | -0.3 | 3.1 | -43.2 | 5.9 | -11.5 | -0.1
CCN1/C(=C/C=C/C2=[N+](CC)c3ccccc3C2(C)C)C(C)(C)c2ccccc21 | / | -5.9 | 35.6 | 106.3* | -56.5 | /
CC(C)NS(=O)(=O)c1ccc(OCC(=O)N2CCN(Cc3ccc4c(c3)OCO4)CC2)c(Cl)c1 | -0.8 | -0.7 | 74.2* | / | 0.3 | -8.2
SMILES | CDK5 inh | Cneo AK release | Env fusion inh | PAX8 inh HTS | INS-1E GSIS act | dFosB activator
Cc1cccc2nc(-c3ccccc3)c(-c3ccc(CN4CCC(n5c(=O)[nH]c6ccccc65)CC4)cc3)nc12 | / | / | -62.0 | 32.6 | -26.5 | /
O=C(O)[C@H]1[C@H](CO)[C@H]2Cn3c(ccc(-c4ccncc4)c3=O)[C@@H]1N2C(=O)C1CCCCC1 | / | -2.7 | / | / | 6.9 | /
O=C(O)c1ccc(-[n+]2c(-c3ccccc3)cc(-c3ccccc3)cc2-c2ccccc2)cc1 | -2.2 | 0.9 | -10.7 | 15.9 | -12.7 | 1.4
C=C1C(=O)OC2CC(C)C3C=CC(=O)C3(C)C(O)C12 (stereo not drawn) | 0.2 | / | / | / | / | -15.1
COC(=O)CCCC(NC(=S)N1CC2C[C@@H](C1)Cn1c2cccc1=O)C(=O)OC (stereo partly drawn) | -0.8 | 2.2 | 1.1 | -9.5 | 40.3* | 3.9
CCOC(=O)[C@]12Cc3c(cc(OC)c(OC)c3OC)[C@H]1N(C1CCCCC1)C(=O)c1ccccc12 | / | / | 4.0 | 88.9* | -32.2 | /
OC[C@@H]1[C@@H]2c3ccccc3NC[C@@H]2N1Cc1cccnc1 | / | 3.8 | / | 6.5 | -9.2 | /
O=C(Cc1ccccn1)N1CCCCN2[C@@H](CO)[C@H](c3ccc(C#Cc4ccccc4)cc3)[C@@H]2C1 | / | 4.6 | / | 6.9 | 3.1 | /
CC=Cc1ccc2n(c1=O)C[C@@H]1[C@@H](CO)[C@H](C(=O)OC)[C@H]2N1S(=O)(=O)c1cccc(C)c1 (mixture of isomers) | / | 1.1 | 61.1*[16.7 µM] | / | 3.4 | /
CCOC(=O)[C@]12Cc3cc(OC)ccc3[C@H]1N(C)C(=O)c1cc(OC)ccc12 | / | / | 8.9 | 3.2 | -5.7 | /
CCOC(=O)[C@]12Cc3cc(Cl)ccc3[C@H]1N(C1CCCCC1)C(=O)c1cc(OC)ccc12 | / | / | ? | 105.5* | -8.2 | /
O=C(O)[C@@H]1[C@@H](CO)[C@@H]2Cn3c(cccc3=O)[C@H]1N2C(=O)c1ccccc1 | / | 49.8 | / | / | 17.9 | /
COC(=O)[C@@H]1[C@@H](CO)[C@@H]2Cn3c(ccc(-c4ccccc4F)c3=O)[C@H]1N2 | / | 1.3 | -5.6[16.7 µM] | 1.2 | 5.0 | /
Cc1ccc(OC(=O)N(C)C[C@H]2OCc3cnnn3CCCC(=O)N([C@@H](C)CO)C[C@@H]2C)cc1 | / | 2.4 | 6.6 | -1.9 | 16.5 | /
CC1CC(C)(O)CC(C(O)CC2CC(=O)NC(=O)C2)C1=O (stereo not drawn) | -0.6 | / | 97.8* | 123.4* | -21.1 | 1.7
O=C(O)[C@H]1[C@H](CO)[C@H]2Cn3c(ccc(-c4ccc(F)cc4)c3=O)[C@@H]1N2CC1CCCC1 | / | / | -10.3[16.7 µM] | 23.5 | -6.1 | /
